# In ChEMBL document CHEMBL5370575, “Probing the Cytotoxic Signaling Induced by Eupenifeldin in Ovarian Cancer Models” (J Nat Prod, 2023):
# Calls of active or inactive are those of the source. No cut-off for these calls is given here.
# How the values were obtained:
# [1] = test system: OVCAR-3; assay: Induction of ferroptosis in human OVCAR-3 cells at 0.001 to 10 uM in presence of ferrostatin-1 by CellTiterGlo assay; assay type: functional, cell-based; conditions: dose 0.001-10 µM
# [2] = test system: OVCAR-5; assay: Induction of apoptosis in human OVCAR-5 cells at 25 nM incubated for 48 hrs by Annexin V-FITC/propidium iodide staining based analysis; assay type: functional, cell-based
# How it was run: (§1)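 OVCAR5/OVCAR8 seeded at 175 000 and OVCAR3 at 190 000 cells per 60 mm dish, attached overnight, treated 48 h (10, 25 or 50 nM). Media and cells collected, PBS-washed, stained with annexin V-FITC/propidium iodide and read on a cell counter with gating per kit. Three biological replicates, mean ± SEM, Dunnett's test.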
# [3] = test system: OVCAR-3; assay: Induction of apoptosis in human OVCAR-3 cells assessed as increase in apoptotic cells at 25 nM incubated for 48 hrs by Annexin V-FITC/propidium iodide staining based analysis; assay type: functional, cell-based; how it was run: as §1
# [4] = test system: OVCAR-3; assay: Induction of apoptosis in human OVCAR-3 cells assessed as increase in necrotic cells at 25 nM incubated for 48 hrs by Annexin V-FITC/propidium iodide staining based analysis; assay type: functional, cell-based; how it was run: as §1
# [5] = test system: OVCAR-8; assay: Induction of apoptosis in human OVCAR-8 cells assessed as increase in apoptotic cells at 25 nM incubated for 48 hrs by Annexin V-FITC/propidium iodide staining based analysis; assay type: functional, cell-based; how it was run: as §1
# [6] = test system: OVCAR-3 (Homo sapiens); assay: Anti-ferroptotic activity against human OVCAR-3 cells assessed as decrease in lipid peroxidation at 50 nM incubated for 24 hrs in presence of ferrostatin-1 by C11-BODIPY staining based flow cytometric analysis
# [7] = test system: OVCAR-8; assay: Antitumor activity against human OVCAR-8 cells xenografted in immunodeficient NCr nu/nu mouse assessed as reduction in cell survival at 0.5 mg/kg, ip administrated once per day for 4 days measured on day 7 by MTT assay; assay type: functional, organism-based; conditions: time 7.0 day
# How it was run: (§2)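 Female immunodeficient NCr nu/nu mice (6–8 weeks) carried intraperitoneal polyvinylidene fluoride hollow fibres holding OVCAR3 and OVCAR8 cells (day 0). Dosed ip once daily on days 3–6 in 2% DMSO/48% PEG300/50% H₂O diluted with H₂O. Fibres retrieved on day 7; cell viability by modified MTT assay. One-way ANOVA with Dunnett's test vs vehicle.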
# [8] = test system: OVCAR-3; assay: Induction of ferroptosis in human OVCAR-3 cells at 0.1 to 10 uM in the presence of ferrostatin-1 by CellTiterGlo assay; assay type: functional, cell-based; conditions: dose 0.1-10 µM
# How it was run: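 OVCAR3 in 384-well plates (1000 cells/well), given 100 nM to 10 μM together with 2 μM ferrostatin-1, in triplicate; viability measured by CellTiter-Glo.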
# [9] = test system: OVCAR-3; assay: Induction of apoptosis in human OVCAR-3 cells assessed as increase in cleaved PARP expression level at >=10 nM incubated for 72 hrs by Western blotting analysis
# [10] = test system: OVCAR-5; assay: Cytotoxicity against human OVCAR-5 cells assessed as reduction in colony formation at 10 nM incubated for 8 hrs measured after 15 days by crystal violet staining based analysis; assay type: functional, cell-based; conditions: time 368.0 hrs
# How it was run: (§3)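 Seeded at 200 cells per dish, attached overnight, exposed 8 h to 10 nM (DMSO vehicle 0.1%), then grown 15 days in untreated growth medium. Colonies fixed with 4% paraformaldehyde, stained with 0.05% crystal violet, counted and normalised to vehicle. Mean ± SEM, three biological replicates, one-way ANOVA with Dunnett's test.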
# [11] = test system: OVCAR-5; assay: Induction of apoptosis in human OVCAR-5 cells assessed as decrease in caspase-3/7 activity at 50 nM incubated for 48 hrs in presence of by ZVAD-FMK fluorescent reporter assay
# [12] = test system: OVCAR-5; assay: Inhibition of cell migration in human OVCAR-5 cells assessed as decrease in wound closure at 10 to 25 nM incubated for 48 hrs by wound healing assay; assay type: functional, cell-based; conditions: dose 10-25 nM
# How it was run: (§4)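 Confluent monolayers scratched once, washed with PBS, then treated with 10 or 25 nM (paclitaxel 10 nM control) for 48 h. Scratch area imaged at 4× at 0 and 48 h, measured and normalised to vehicle. One-way ANOVA with Dunnett's test.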
# [13] = test system: OVCAR-3; assay: Induction of apoptosis in human OVCAR-3 cells assessed as increase in caspase-3/7 activity at 50 nM incubated for 48 hrs by fluorescent reporter assay
# [14] = test system: OVCAR-8; assay: Induction of autophagy in human OVCAR-8 cells assessed as reduction in cell viability at 25 nM incubated for 72 hrs in the presence of 1 nM bafilomycin by CellTiter-Blue Cell Viability assay; assay type: functional, cell-based
# How it was run: (§5)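 5000 cells/well attached overnight, then treated 72 h with 25 nM alone or with bafilomycin A1 (5 nM; OVCAR8 also at 1 nM); bafilomycin alone as control. Viability by CellTiter-Blue fluorescence, normalised to vehicle. One-way ANOVA with Tukey's test.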
# [15] = test system: OVCAR-3; assay: Induction of apoptosis in human OVCAR-3 cells assessed as decrease in caspase-3/7 activity at 50 nM incubated for 48 hrs in presence of by ZVAD-FMK fluorescent reporter assay
# [16] = test system: OVCAR-3; assay: Antitumor activity against human OVCAR-3 cells xenografted in immunodeficient NCr nu/nu mouse assessed as reduction in cell survival at 0.5 mg/kg, ip administrated once per day for 4 days measured on day 7 by MTT assay; assay type: functional, organism-based; conditions: time 7.0 day; how it was run: as §2
# [17] = test system: OVCAR-8; assay: Cytotoxicity against human OVCAR-8 cells assessed as inhibition of cell growth for 72 hrs by CellTiter-Blue cell viability assay; assay type: functional, cell-based; conditions: OVCAR-8, 72 h
# How it was run: (§6)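 5000 cells seeded in triplicate, attached overnight, then exposed for 72 h to serial concentrations in DMSO vehicle (0.05%). Viability was read by fluorometric CellTiter-Blue. IC50 in nM comes from dose–response curves relative to DMSO control. Media: OVCAR3 in RPMI1640, OVCAR5/OVCAR8 in DMEM, hFT33 in DMEM-Ham's F12 50/50, all with 10% FBS. Data are mean ± SEM, three biological replicates.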
# [18] = Cytotoxicity against human FT33 cells assessed as inhibition of cell growth for 72 hrs by CellTiter-Blue cell viability assay; assay type: toxicity, cell-based; how it was run: as §6
# [19] = Toxicity in immunodeficient NCr nu/nu mouse xenografted with human OVCAR-8 cells assessed as change in body weight at 0.5 mg/kg, ip administrated once per day for 4 days measured measured on day 7 relative to control; assay type: organism-based; conditions: in vivo, 168 h, time 7 day
# How it was run: (§7)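 Female immunodeficient NCr nu/nu mice, 6–8 weeks old, carried cells sealed in polyvinylidene fluoride hollow fibers implanted intraperitoneally on day 0. Dosing was i.p. once daily on days 3–6 in 2% DMSO:48% PEG300:50% H2O, diluted with H2O. Body weight was followed over the study, and fibers were retrieved on day 7.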
# [20] = test system: OVCAR-5; assay: Induction of apoptosis in human OVCAR-5 cells assessed as increase in caspase-3/7 activity at 50 nM incubated for 48 hrs by fluorescent reporter assay
# [21] = test system: HeLa; assay: Induction of autophagy in human HeLa cells harboring eGFP-LC3 assessed as increase in LC3 puncta accumulation at 250 nM incubated for 4 hrs by Hoechst 33342 and DAPI staining based analysis; assay type: functional, cell-based
# How it was run: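 HeLa stably expressing eGFP-LC3, 384-well plates, treated 4 h with serial dilutions starting at 250 nM, fixed in 4% formaldehyde, nuclei counterstained, imaged at 10× (FITC); LC3 puncta quantified by image analysis, normalised to DMSO, dose–response fitted.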
# [22] = test system: OVCAR-5; assay: Induction of autophagy in human OVCAR-5 cells assessed as reduction in cell viability at 25 nM incubated for 72 hrs in presence of bafilomycin by CellTiter-Blue Cell Viability assay; assay type: functional, cell-based; how it was run: as §5
# [23] = test system: OVCAR-8; assay: Induction of apoptosis in human OVCAR-8 cells assessed as decrease in caspase-3/7 activity at 50 nM incubated for 48 hrs in presence of by ZVAD-FMK fluorescent reporter assay
# [24] = test system: HeLa; assay: Induction of autophagic flux in human HeLa cells harbouring mCherry-eGFP-LC3 assessed as increase in number of autolysosomes at 10 nM incubated for 24 hrs by Hoechst 33342 and DAPI staining based analysis; assay type: functional, cell-based
# How it was run: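 HeLa stably expressing mCherry-eGFP-LC3, 384-well plates, treated 24 h, fixed 12 min in 4% formaldehyde, nuclei stained, imaged at 10× under FITC and Texas Red filters; autolysosomes/autophagosomes quantified by high-content analysis and normalised to DMSO; chloroquine as control. Three biological replicates in duplicate.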
# [25] = test system: OVCAR-3; assay: Induction of autophagy in human OVCAR-3 cells assessed as reduction in cell viability at 25 nM incubated for 72 hrs in presence of bafilomycin by CellTiter-Blue Cell Viability assay; assay type: functional, cell-based; how it was run: as §5
# [26] = test system: OVCAR-3; assay: Anti-ferroptotic activity against human OVCAR-3 cells assessed as decrease in lipid peroxidation at 50 nM incubated for 24 hrs by C11-BODIPY staining based flow cytometric analysis; assay type: functional, cell-based
# How it was run: (§8)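 Cells treated 24 h with 50 nM, with or without 2 μM ferrostatin-1; lipid peroxidation read as C11-BODIPY fluorescence in the green channel by flow cytometry.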
# [27] = test system: OVCAR-5; assay: Cytotoxicity against human OVCAR-5 cells assessed as inhibition of cell growth for 72 hrs by CellTiter-Blue cell viability assay; assay type: functional, cell-based; conditions: OVCAR-5, 72 h; how it was run: as §6
# [28] = test system: OVCAR-8; assay: Cytotoxicity against human OVCAR-8 cells assessed as reduction in colony formation at 10 nM incubated for 8 hrs measured after 15 days by crystal violet staining based analysis; assay type: functional, cell-based; conditions: time 368.0 hrs; how it was run: as §3
# [29] = test system: OVCAR-3; assay: Anti-ferroptotic activity against human OVCAR-3 cells assessed as decrease in lipid peroxidation at 50 nM incubated for 24 hrs in presence of ferrostatin-1 by C11-BODIPY staining based flow cytometric analysis; assay type: functional, cell-based; how it was run: as §8
# [30] = Toxicity in immunodeficient NCr nu/nu mouse xenografted with human OVCAR-3 cells assessed as change in body weight at 0.5 mg/kg, ip administrated once per day for 4 days measured measured on day 7 relative to control; assay type: organism-based; conditions: in vivo, 168 h, time 7 day; how it was run: as §7
# [31] = test system: OVCAR-8; assay: Induction of apoptosis in human OVCAR-8 cells assessed as increase in caspase-3/7 activity at 50 nM incubated for 48 hrs by fluorescent reporter assay
# [32] = test system: OVCAR-3; assay: Cytotoxicity against human OVCAR-3 cells assessed as reduction in colony formation at 10 nM incubated for 8 hrs measured after 15 days by crystal violet staining based analysis; assay type: functional, cell-based; conditions: time 368.0 hrs; how it was run: as §3
# [33] = test system: OVCAR-8; assay: Inhibition of cell migration in human OVCAR-8 cells assessed as decrease in wound closure at 10 to 25 nM incubated for 48 hrs by wound healing assay; assay type: functional, cell-based; conditions: dose 10-25 nM; how it was run: as §4
# [34] = test system: OVCAR-3 (Homo sapiens); assay: Anti-ferroptotic activity against human OVCAR-3 cells assessed as decrease in lipid peroxidation at 50 nM incubated for 24 hrs by C11-BODIPY staining based flow cytometric analysis
# [35] = test system: OVCAR-8; assay: Induction of apoptosis in human OVCAR-8 cells assessed as increase in necrotic cells at 25 nM incubated for 48 hrs by Annexin V-FITC/propidium iodide staining based analysis; assay type: functional, cell-based; how it was run: as §1
# [36] = test system: OVCAR-3; assay: Cytotoxicity against human OVCAR-3 cells assessed as inhibition of cell growth for 72 hrs by CellTiter-Blue cell viability assay; assay type: functional, cell-based; conditions: OVCAR-3, 72 h; how it was run: as §6
smiles,measurement,setting,value
CC(C)Oc1ccc(C(=O)Cn2ccnc2)cc1-n1c(CN2CCN(C(=O)COc3ccc(Cl)cc3)CC2)nc2ccccc2c1=O,Activity,[1],inactive
COC(=O)c1ccc([C@H]2c3[nH]c4ccccc4c3C[C@H](C(=O)OC)N2C(=O)CCl)cc1,Activity,[1],inactive
Cc1cc(=O)c(O)cc2c1C[C@H]1CC(C)(C)/C=C/C[C@]3(C)Oc4cc(O)c(=O)cc(C)c4C[C@H]3C[C@H](O)[C@@]1(C)O2,Activity,[2],inactive
same,Activity,[3],Active
same,Activity,[4],Active
same,Activity,[5],Active
same,Activity,[6],Active
same,Activity,[7],inactive
same,Activity,[8],Active
same,Activity,[9],Active
same,Activity,[10],Active
same,Activity,[11],Active
same,inhibition,[12],Active
same,Activity,[13],Active
same,Activity,[14],inactive
same,Activity,[15],Active
same,Activity,[16],Active
same,IC50,[17],0.012 µM
same,IC50 at 72 h,[18],0.17 µM
same,Activity,[19],> 12%
same,Activity,[20],Active
same,Activity,[21],Active
same,Activity,[22],inactive
same,Activity,[23],Active
same,Activity,[24],Active
same,Activity,[25],inactive
same,Activity,[26],Active
same,IC50,[27],0.011 µM
same,Activity,[28],Active
same,Activity,[29],Active
same,Activity,[30],<= 12%
same,Activity,[31],Active
same,Activity,[32],Active
same,inhibition,[33],Active
same,Activity,[34],Active
same,Activity,[35],Active
same,IC50,[36],0.0097 µM
